What all share (type): cell-based
Assay [1] concerns the target P2Y purinoceptor 12 (Homo sapiens) (UniProt Q9H244). Put plainly: Antagonist activity at P2Y12 receptor in human blood platelets assessed as inhibition of ADP-induced platelet aggregation at 10 uM compound preincubated with blood for 5 mins prior to ADP addition by electrode aggregometry assay. The settings on record: filed as antagonist. The essentials:
(§1)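 Fresh hirudin-anticoagulated human whole blood from volunteers free of medication for seven days, tested within two hours of venepuncture. 300 μL blood mixed with 300 μL pre-warmed isotonic saline containing compound (0, 0.1, 1, 10 or 100 μM final) or vehicle (1% DMSO final). Incubated 5 min at 37 °C, then 20 μL 0.2 mM ADP added.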

For assay [2] the target is unchanged. The assay is described as follows: Antagonist activity at P2Y12 receptor in human blood platelets assessed as inhibition of ADP-induced platelet aggregation at 1 uM compound preincubated with blood for 5 mins prior to ADP addition by electrode aggregometry assay. An outline of the steps: as §1
Assay [3] shares this target. The assay is described as follows: Antagonist activity at P2Y12 receptor in human blood platelets assessed as inhibition of ADP-induced platelet aggregation at 0.1 uM compound preincubated with blood for 5 mins prior to ADP addition by electrode aggregometry assay. The essentials:
as §1

Sequence of P2Y purinoceptor 12 (Homo sapiens) (Q9H244 whole entry): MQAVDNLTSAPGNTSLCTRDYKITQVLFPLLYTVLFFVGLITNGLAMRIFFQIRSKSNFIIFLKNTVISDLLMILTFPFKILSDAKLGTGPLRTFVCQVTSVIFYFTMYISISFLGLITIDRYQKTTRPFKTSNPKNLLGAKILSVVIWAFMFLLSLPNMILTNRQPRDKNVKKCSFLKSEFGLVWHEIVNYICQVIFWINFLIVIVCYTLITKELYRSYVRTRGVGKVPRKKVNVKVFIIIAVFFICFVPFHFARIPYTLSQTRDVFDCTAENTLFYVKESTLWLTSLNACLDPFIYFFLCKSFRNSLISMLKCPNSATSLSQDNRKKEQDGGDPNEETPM

Take `O=C(CCCCCCCC(=O)Nc1ccc2[nH]c3ccccc3c(=O)c2c1)Nc1ccc2[nH]c3ccccc3c(=O)c2c1`: the inhibition was 41.1% in assay [1], 22.8% in assay [2] and 4.75% in assay [3].
As for `CCOC(=O)c1cc(NC(=O)c2cc(NC(=O)c3cc(NC(=O)c4c(-c5ccccc5)noc4C)cn3C)cn2C)cn1C`, the inhibition came to 61.8% in assay [1], 38.2% in assay [2] and 37% in assay [3].
`O=C(CCC(=O)Nc1ccc2[nH]c3ccccc3c(=O)c2c1)Nc1ccc2[nH]c3ccccc3c(=O)c2c1`: the inhibition was 57.8% in assay [1], 33.6% in assay [2] and 22.3% in assay [3].

A word on the inhibition: it is the percentage by which the read-out fell short of the control.

Source of the values: ChEMBL document CHEMBL5230169, “QSAR, structure-based pharmacophore modelling and biological evaluation of novel platelet ADP receptor (P2Y12) antagonist” (RSC Med Chem, 2023).
